Results from ChEMBL document CHEMBL4831494, “Synthesis and evaluation of FAK inhibitors with a 5-fluoro-7H-pyrrolo[2,3-d]pyrimidine scaffold as anti-hepatocellular carcinoma agents” (Eur J Med Chem, 2021).
Blank lines part the entries; values can stand above or below the compound they belong to. Activity calls are given as the source filed them. No cut-off for these calls is given here.

How the values were obtained:
[1] = system: SMMC-7721; assay: Antitumor activity against human […] cells xenografted in BALB/c nude mouse assessed as tumor size at 10 mg/kg, ip administered for 19 days (reference value: 600.8 mm3); assay type: functional; conditions: time 19 day
Method in brief: (§1)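 Male BALB/c nude mice, six weeks old, inoculated s.c. with 1.0 × 10⁷ SMMC7721 cells. Dosing began at mean tumour 25e35 mm³; five randomized groups, n = 8. Solvent DMSO/propylene glycol/PBS 2:5:3 (vehicle 1.0 mL/kg), all given i.p. every 3 days. Tumour size (calipers) and body weight taken before each dose. V = length × width²/2. TGI = [1 − (T−T₀)/(C−C₀)] × 100.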

[2] = AUC (0 to infinity) in Sprague-Dawley rat at 2 mg/kg, iv by LC-MS/MS analysis; assay type: ADME, organism-based; parameters: route intravenous, time infinity, dose 2 mg/kg; conditions: in vivo
Method in brief: (§2)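 Male SD rats, 6e8 weeks, 220 30 g, three per route (p.o. or i.v.). Compound given in DMSO/Solutol/saline (5/10/85). Centrifuged 6800 g for 6 min at 2e8 °C, frozen near −80 °C, analysed by LC-MS/MS. Mean ± SEM, n = 3.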

[3] = Tmax in Sprague-Dawley rat at 2 mg/kg, iv measured upto 24 hrs by LC-MS/MS analysis; assay type: ADME, organism-based; conditions: in vivo; method in brief: as §2
[4] = system: SMMC-7721; assay: Antitumor activity against human […] cells xenografted in BALB/c nude mouse assessed as tumor size at 30 mg/kg, ip administered for 19 days (reference value: 600.8 mm3); assay type: functional; conditions: time 19 day; method in brief: as §1
[5] = Upregulation of integrin beta1 phosphorylation at Thr788 residue in human HCC cells at 30 uM by KEGG analysis relative to control; assay type: functional
[6] = Cmax in Sprague-Dawley rat at 2 mg/kg, iv measured upto 24 hrs by LC-MS/MS analysis; assay type: ADME, organism-based; parameters: route intravenous, dose 2 mg/kg, time <=24; conditions: in vivo; method in brief: as §2
[7] = target: T1, Focal adhesion kinase 1 (Homo sapiens, UniProt Q05397); assay: Inhibition of FAK phosphorylation in human HCC cells assessed as reduction in mTOR phosphorylation at 30 mg/kg by KEGG analysis
Target sequence in this assay (Q05397 2-1052 limits assumed): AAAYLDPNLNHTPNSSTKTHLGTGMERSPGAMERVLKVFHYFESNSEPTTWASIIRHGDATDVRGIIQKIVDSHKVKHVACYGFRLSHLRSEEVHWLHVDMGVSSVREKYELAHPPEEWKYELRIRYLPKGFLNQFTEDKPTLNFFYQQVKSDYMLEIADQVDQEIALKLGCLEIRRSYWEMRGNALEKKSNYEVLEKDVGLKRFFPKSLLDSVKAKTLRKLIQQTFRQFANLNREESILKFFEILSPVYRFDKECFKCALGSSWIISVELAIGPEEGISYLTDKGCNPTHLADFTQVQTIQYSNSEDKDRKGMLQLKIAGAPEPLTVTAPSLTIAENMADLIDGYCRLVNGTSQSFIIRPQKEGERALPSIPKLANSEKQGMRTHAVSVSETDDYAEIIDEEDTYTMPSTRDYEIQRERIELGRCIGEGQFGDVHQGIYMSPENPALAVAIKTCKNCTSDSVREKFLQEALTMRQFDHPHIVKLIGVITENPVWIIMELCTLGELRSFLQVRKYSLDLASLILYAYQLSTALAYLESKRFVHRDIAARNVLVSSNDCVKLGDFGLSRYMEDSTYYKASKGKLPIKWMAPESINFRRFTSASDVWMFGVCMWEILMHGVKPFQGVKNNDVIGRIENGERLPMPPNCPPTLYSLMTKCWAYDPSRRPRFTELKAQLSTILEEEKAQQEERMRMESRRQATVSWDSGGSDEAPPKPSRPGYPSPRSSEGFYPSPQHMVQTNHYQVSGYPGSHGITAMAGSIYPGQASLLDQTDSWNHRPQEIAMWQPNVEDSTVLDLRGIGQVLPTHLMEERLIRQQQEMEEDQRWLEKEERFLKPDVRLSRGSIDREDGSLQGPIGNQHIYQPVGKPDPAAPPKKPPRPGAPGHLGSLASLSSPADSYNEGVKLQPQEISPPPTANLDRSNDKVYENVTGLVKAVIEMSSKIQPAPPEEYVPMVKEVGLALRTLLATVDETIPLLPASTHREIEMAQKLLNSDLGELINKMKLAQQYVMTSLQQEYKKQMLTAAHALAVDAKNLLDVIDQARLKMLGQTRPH

[8] = Tmax in Sprague-Dawley rat at 10 mg/kg, po measured upto 24 hrs by LC-MS/MS analysis; assay type: ADME, organism-based; conditions: in vivo; method in brief: as §2
[9] = target: T1, Focal adhesion kinase 1; assay: Inhibition of FAK phosphorylation in human HCC cells at 30 mg/kg by KEGG analysis
Target sequence in this assay (Q05397 2-1052 limits assumed): as above

[10] = AUC (0 to infinity) in Sprague-Dawley rat at 10 mg/kg, po by LC-MS/MS analysis; assay type: ADME, organism-based; parameters: time infinity, route oral, dose 10 mg/kg; conditions: in vivo; method in brief: as §2
[11] = system: SMMC-7721; assay: cells; conditions: Homo sapiens, SMMC-7721, 48 h
[12] = target: T1, Focal adhesion kinase 1; assay: Inhibition of FAK phosphorylation in human HCC cells assessed as upregulation of FOXO phosphorylation at 30 uM by KEGG analysis; assay type: cell-based
Target sequence in this assay (Q05397 2-1052 limits assumed): as above

[13] = cells; conditions: Homo sapiens, YY-8103, 48 h
[14] = MRT (0 to t) in Sprague-Dawley rat at 10 mg/kg, po measured upto 24 hrs by LC-MS/MS analysis; assay type: ADME, organism-based; conditions: in vivo; method in brief: as §2
[15] = target: T1, Focal adhesion kinase 1; assay: Inhibition of FAK (unknown origin) using Poly(Glu,Tyr) and ATP as substrate measured after 40 mins by Kinase-Glo Plus luminescence assay
Target sequence in this assay (Q05397 whole entry): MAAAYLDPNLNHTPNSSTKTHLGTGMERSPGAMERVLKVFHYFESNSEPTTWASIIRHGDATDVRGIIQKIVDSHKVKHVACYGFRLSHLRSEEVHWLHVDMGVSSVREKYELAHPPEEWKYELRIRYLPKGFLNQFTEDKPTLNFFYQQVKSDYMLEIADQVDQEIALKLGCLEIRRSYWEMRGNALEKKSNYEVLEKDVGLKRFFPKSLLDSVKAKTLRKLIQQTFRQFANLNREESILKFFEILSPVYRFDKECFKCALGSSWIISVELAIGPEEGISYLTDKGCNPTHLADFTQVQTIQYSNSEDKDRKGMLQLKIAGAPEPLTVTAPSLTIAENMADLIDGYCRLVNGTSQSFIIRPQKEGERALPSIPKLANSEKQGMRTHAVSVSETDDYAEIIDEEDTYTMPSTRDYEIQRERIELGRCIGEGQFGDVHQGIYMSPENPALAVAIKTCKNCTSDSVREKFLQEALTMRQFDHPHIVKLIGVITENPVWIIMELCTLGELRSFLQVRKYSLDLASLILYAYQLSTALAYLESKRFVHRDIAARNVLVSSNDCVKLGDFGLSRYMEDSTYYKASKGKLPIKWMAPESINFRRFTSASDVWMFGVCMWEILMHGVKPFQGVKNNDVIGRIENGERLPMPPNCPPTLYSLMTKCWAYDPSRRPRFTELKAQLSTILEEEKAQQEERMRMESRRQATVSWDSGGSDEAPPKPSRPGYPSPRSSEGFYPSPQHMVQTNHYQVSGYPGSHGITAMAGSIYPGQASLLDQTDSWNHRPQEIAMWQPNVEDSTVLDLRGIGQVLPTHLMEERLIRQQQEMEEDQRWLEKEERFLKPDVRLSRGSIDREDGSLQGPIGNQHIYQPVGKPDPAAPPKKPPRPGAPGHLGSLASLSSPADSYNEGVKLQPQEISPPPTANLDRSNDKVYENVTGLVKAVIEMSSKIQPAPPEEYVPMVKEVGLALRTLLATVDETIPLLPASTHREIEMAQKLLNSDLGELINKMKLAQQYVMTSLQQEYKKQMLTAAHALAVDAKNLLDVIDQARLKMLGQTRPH

[16] = Toxicity in BALB/c nude mouse assessed as effect on body weight at 10 to 30 mg/kg, ip administered for 19 days; assay type: organism-based; conditions: in vivo, 456 h, dose 10-30 mg/kg, time 19 day
Method in brief: (§3)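 Six-week-old male BALB/c nude mice bearing subcutaneous SMMC7721 xenografts (1.0 × 10⁷ cells); dosing started at mean tumor 25-35 mm³, n = 8 per group. Ip every 3 days in DMSO/propylene glycol/PBS (2:5:3); vehicle 1.0 mL/kg as negative control. Body weight weighed and deaths recorded every 3 days before each dose, through day 19.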

[17] = Half life in Sprague-Dawley rat at 2 mg/kg, iv measured upto 24 hrs by LC-MS/MS analysis; assay type: ADME, organism-based; conditions: in vivo; method in brief: as §2
[18] = target: T1, Focal adhesion kinase 1; assay: Inhibition of FAK phosphorylation in human HCC cells assessed as reduction in PDK1 phosphorylation at 30 mg/kg by KEGG analysis
Target sequence in this assay (Q05397 2-1052 limits assumed): as the sequence (Q05397 2-1052 limits assumed) above

[19] = AUC (0 to t) in Sprague-Dawley rat at 10 mg/kg, po measured upto 24 hrs by LC-MS/MS analysis; assay type: ADME, organism-based; parameters: route oral, dose 10 mg/kg, time <=24; conditions: in vivo; method in brief: as §2
[20] = AUC (0 to t) in Sprague-Dawley rat at 2 mg/kg, iv measured upto 24 hrs by LC-MS/MS analysis; assay type: ADME, organism-based; parameters: route intravenous, dose 2 mg/kg, time <=24; conditions: in vivo
[21] = target: T1, Focal adhesion kinase 1; assay: Inhibition of FAK phosphorylation in human HCC cells assessed as reduction in NFkappaB phosphorylation at 30 mg/kg by KEGG analysis
Target sequence in this assay (Q05397 2-1052 limits assumed): as above

[22] = system: SMMC-7721; assay: Antitumor activity against human […] cells xenografted in BALB/c nude mouse assessed as tumor growth inhibition at 30 mg/kg, ip administered for 19 days; assay type: functional; conditions: SMMC-7721, ip, 456 h, time 19 day, read-out: TGI; method in brief: as §1
[23] = Oral bioavailability in Sprague-Dawley rat 10 mg/kg measured upto 24 hrs by LC-MS/MS analysis; assay type: ADME, organism-based; conditions: in vivo; method in brief: as §2
[24] = MRT (0 to infinity) in Sprague-Dawley rat at 2 mg/kg, iv by LC-MS/MS analysis; assay type: ADME, organism-based; conditions: in vivo; method in brief: as §2
[25] = MRT (0 to t) in Sprague-Dawley rat at 2 mg/kg, iv measured upto 24 hrs by LC-MS/MS analysis; assay type: ADME, organism-based; conditions: in vivo; method in brief: as §2
[26] = Toxicity in BALB/c nude mouse assessed as animal's mortality at 10 to 30 mg/kg, ip administered for 19 days; assay type: organism-based; conditions: in vivo, 456 h, dose 10-30 mg/kg, time 19 day; method in brief: as §3
[27] = MRT (0 to infinity) in Sprague-Dawley rat at 10 mg/kg, po by LC-MS/MS analysis; assay type: ADME, organism-based; conditions: in vivo; method in brief: as §2
[28] = Acute toxicity in Kunming mouse assessed as body weight at 5 to 200 mg/kg, ip observed for 10 days; assay type: organism-based; conditions: in vivo, 240 h, dose 5-200 mg/kg, time 10 day
Method in brief: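 Kunming mice (18-22 g), 30 animals in 5 groups of 6 (3 male, 3 female); single intraperitoneal dose of 0, 5, 10, 50 or 200 mg/kg in DMSO/propylene glycol/PBS (2/5/3). Animals observed and weighed daily for 10 days.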

[29] = Volume of distribution at steady state in Sprague-Dawley rat at 2 mg/kg, iv measured upto 24 hrs by LC-MS/MS analysis; assay type: ADME, organism-based; conditions: in vivo; method in brief: as §2
[30] = Cmax in Sprague-Dawley rat at 10 mg/kg, po measured upto 24 hrs by LC-MS/MS analysis; assay type: ADME, organism-based; parameters: route oral, dose 10 mg/kg, time <=24; conditions: in vivo; method in brief: as §2
[31] = target: T1, Focal adhesion kinase 1; assay: Inhibition of FAK phosphorylation in human HCC cells assessed as reduction in Akt phosphorylation at 30 mg/kg by KEGG analysis
Target sequence in this assay (Q05397 2-1052 limits assumed): as above

[32] = Half life in Sprague-Dawley rat at 10 mg/kg, po measured upto 24 hrs by LC-MS/MS analysis; assay type: ADME, organism-based; conditions: in vivo; method in brief: as §2
[33] = Clearance in Sprague-Dawley rat at 2 mg/kg, iv measured upto 24 hrs by LC-MS/MS analysis; assay type: ADME, organism-based; conditions: in vivo; method in brief: as §2
[34] = Toxicity in BALB/c nude mouse assessed as animal's mortality at 30 mg/kg, ip measured on day 11; assay type: organism-based; conditions: in vivo, 264 h, time 11 day; method in brief: as §3
[35] = Toxicity in BALB/c nude mouse assessed as effect on body weight at 30 mg/kg, ip administered for 19 days; assay type: organism-based; conditions: in vivo, 456 h, time 19 day; method in brief: as §1

Structure (SMILES): CNC(=O)c1ccccc1Nc1nc(Nc2cccc(NC(C)=O)c2)nc2[nH]cc(F)c12
Activity [1]: 348.3 mm3
AUC(0-inf) [2]: 2300 ng·h/mL
Tmax [3]: 4.8 min
Activity [4]: 153.5 mm3
fold change (FC) [5]: 2.82
Cmax [6]: 5020 ng/mL
inhibition [7]: Active
Tmax [8]: 4.67 h
inhibition [9]: Active
AUC(0-inf) [10]: 119 ng·h/mL
IC50 [11]: 10.1 µM
inhibition [12]: Active
IC50 [13]: 2.39 µM
MRT last at 24 h [14]: 4.54 h
IC50 [15]: 0.012 µM
Activity [16]: Non-Toxic
half-life [17]: 1.46 h
inhibition [18]: Active
AUC(0-t) at 24 h [19]: 95.5 ng·h/mL
AUC(0-t) at 24 h [20]: 2300 ng·h/mL
inhibition [21]: Active
inhibition in vivo at 30 mg/kg [22]: 78.6%
bioavailability [23]: 0.83%
MRT [24]: 0.53 h
MRT last at 24 h [25]: 0.51 h
Activity [26]: Non-Toxic
MRT inf [27]: 6.62 h
Activity [28]: Non-Toxic
Vdss [29]: 1.8426 L/kg
Cmax [30]: 15.4 ng/mL
inhibition [31]: Active
half-life [32]: 3.65 h
CL [33]: 14.49 mL/min/kg

Structure (SMILES): COc1cc(N2CCOCC2)ccc1Nc1nc(NCc2cccnc2N(C)S(C)(=O)=O)c2c(F)c[nH]c2n1
IC50 [11]: 15.3 µM
IC50 [13]: 15.4 µM
IC50 [15]: 0.023 µM

Structure (SMILES): CN(c1ncccc1CNc1nc(Nc2ccc(N3CCOCC3)cc2)nc2[nH]cc(F)c12)S(C)(=O)=O
IC50 [11]: > 100 µM
IC50 [13]: > 100 µM
IC50 [15]: 0.026 µM

Structure (SMILES): CNC(=O)c1ccccc1Nc1nc(Nc2ccc(N3CCOCC3)cc2OC)nc2[nH]cc(F)c12
IC50 [11]: 33.9 µM
IC50 [13]: 14.2 µM
IC50 [15]: 0.023 µM

Structure (SMILES): CNC(=O)c1ccccc1Nc1nc(Nc2cccc(CNC(C)=O)c2)nc2[nH]cc(F)c12
IC50 [11]: 18.7 µM
IC50 [13]: 1.06 µM
IC50 [15]: 0.014 µM

Structure (SMILES): CN(c1ncccc1CNc1nc(Nc2ccc3c(c2)CC(=O)N3)ncc1C(F)(F)F)S(C)(=O)=O [PF-00562271]
Activity [4]: 295.9 mm3
Activity [34]: Toxic
Activity [35]: Non-Toxic
inhibition in vivo at 30 mg/kg [22]: 54.1%

Structure (SMILES): COc1cc(Nc2nc(NCc3cccnc3N(C)S(C)(=O)=O)c3c(F)c[nH]c3n2)cc(OC)c1OC
IC50 [11]: > 100 µM
IC50 [13]: > 100 µM
IC50 [15]: 0.017 µM

Continued, values first:

IC50 [11]: 18.7 µM
IC50 [13]: 12.4 µM
IC50 [15]: 0.064 µM
Structure (SMILES): Cc1c[nH]c2nc(Nc3ccc4c(c3)CC(=O)N4)nc(NCc3cccnc3N(C)S(C)(=O)=O)c12

IC50 [11]: 73.2 µM
IC50 [13]: 24.1 µM
IC50 [15]: 0.022 µM
Structure (SMILES): CN(c1ncccc1CNc1nc(Nc2ccc3c(c2)CC(=O)N3)nc2[nH]cc(F)c12)S(C)(=O)=O

IC50 [11]: > 100 µM
IC50 [13]: > 100 µM
IC50 [15]: 0.076 µM
Structure (SMILES): COc1cccc(Nc2nc(NCc3cccnc3N(C)S(C)(=O)=O)c3c(F)c[nH]c3n2)c1C

IC50 [11]: > 100 µM
IC50 [13]: > 100 µM
IC50 [15]: 12 µM
Structure (SMILES): Cc1cc2c(NCc3cccnc3N(C)S(C)(=O)=O)nc(Nc3ccc4c(c3)CC(=O)N4)nc2[nH]1

IC50 [11]: 21.7 µM
IC50 [13]: 20.5 µM
IC50 [15]: 0.023 µM
Structure (SMILES): CC(=O)NCc1cccc(Nc2nc(NCc3cccnc3N(C)S(C)(=O)=O)c3c(F)c[nH]c3n2)c1

IC50 [11]: > 100 µM
IC50 [13]: > 100 µM
IC50 [15]: 0.035 µM
Structure (SMILES): CN(c1ncccc1CNc1nc(Nc2cccc(C#N)c2)nc2[nH]cc(F)c12)S(C)(=O)=O
